Test results: ChEMBL document CHEMBL1154722, “Syntheses and evaluation of the antioxidant activity of acitretin analogs with amide bond(s) in the polyene spacer” (Eur J Med Chem, 2010)
Calls of active or inactive are those of the source. No cut-off for these calls is given here.

Experiments:
Rattus norvegicus = assay: Antiinflammatory activity in Fisher 344 rat assessed as inhibition of carrageenan-induced paw edema at 0.01 mmol/Kg, ip administered simultaneously with carrageenan measured after 3.5 hrs relative to control; format: functional; conditions: Fisher 344, ip
In short: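 Fischer-344 rats of both sexes (pregnant females excluded), 6–15 per group. Oedema induced in right hind paw by intradermal 0.1 ml 2% carrageenan in water. Compounds suspended in water with a few drops Tween 80, given ip at carrageenan injection. Rats killed at 3.5 h. Injected minus uninjected paw weight compared with water-treated controls as % inhibition. Mean of two experiments.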

Glycine max [1] = assay: Inhibition of soybean lipoxygenase assessed as conversion of sodium linoleate to 13-hydroperoxylinoleate at 100 uM
In short: (§1)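 Soybean lipoxygenase solution (1/9×10^-4 w/v in saline) incubated at room temperature with sodium linoleate and compound in DMSO. Conversion to 13-hydroperoxylinoleate recorded at 234 nm and compared with a standard inhibitor. At least triplicate.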

[2] = Antioxidant activity assessed as inhibition of AAPH-induced lipid peroxidation at 100 uM; format: functional
In short: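 Run at 37 °C in 0.05 M phosphate buffer pH 7.4 with 10 μL of 16 mM sodium linoleate (stock), compound in DMSO (10 μL). Oxidation started in air by 50 μL of 40 mM AAPH (stock). Conjugated diene formation followed as rising absorbance at 234 nm. Controls carried the same DMSO level. At least triplicate.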

[3] = tested on: Radical scavenging activity; assay: Antioxidant activity assessed as DPPH radical scavenging activity at 100 uM after 20 mins by spectrophotometry; format: functional
In short: (§2)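 DPPH at 0.05 mM in absolute ethanol mixed with an equal volume of compound in DMSO. Mixture shaken and left 20 or 60 min. Absorbance read at 517 nm to give percent activity. Three replicates averaged.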

[4] = Inhibition of soybean lipoxygenase assessed as conversion of sodium linoleate to 13-hydroperoxylinoleate; design: species or system Glycine max; in short: as §1
[5] = tested on: Radical scavenging activity; assay: Antioxidant activity assessed as DPPH radical scavenging activity at 100 uM after 60 mins by spectrophotometry; format: functional; in short: as §2
Glycine max [6] = assay: Inhibition of soybean lipoxygenase assessed as conversion of sodium linoleate to 13-hydroperoxylinoleate at 10 uM; in short: as §1
Glycine max [7] = assay: Inhibition of soybean lipoxygenase assessed as conversion of sodium linoleate to 13-hydroperoxylinoleate at 50 uM; in short: as §1

SMILES | inhibition (Glycine max [1]) | IC50 [4] | inhibition (Glycine max [6]) | inhibition (Glycine max [7]) | inhibition in vivo at 10 µmol/kg (Rattus norvegicus) | inhibition [2] | Activity [3] | Activity [5]
COc1ccc2c(c1)c(CC(=O)O)c(C)n2C(=O)c1ccc(Cl)cc1 [INDOMETHACIN] | – | – | – | – | 47% | – | – | –
Cc1c(C)c2c(c(C)c1O)CCC(C)(C(=O)O)O2 (stereo not given) | – | – | – | – | – | 63% | – | –
COc1cc(OC)c(OC)cc1/C=C/C(=O)n1ccc(/C(C)=C/C(=O)OC(C)(C)C)c1 | 39% | – | – | – | – | 46% | 8% | –
CC(Cc1ccc(O)c(O)c1)C(C)Cc1ccc(O)c(O)c1 (stereo not given) | – | – | – | – | – | – | 81% | 83%
O=C(O)/C=C/c1cn(C(=O)/C=C/c2ccc3c(c2)OCO3)c2ccccc12 | – | 65 µM | – | – | 34% | 22% | 21% | –
O=C(O)/C=C/c1ccc(O)c(O)c1 [CAFFEIC ACID] | – | 600 µM | – | – | – | 17.5% | 5.5% | –
COc1cc(OC)c(C2CC(=O)n3c2c(/C=C/C(=O)O)c2ccccc23)cc1OC (stereo not given) | – | 45.2 µM | – | – | 9% | 57% | 12% | –
O=C(O)/C=C/C(=O)n1cc(C(=O)Nc2cccc([N+](=O)[O-])c2)c2ccccc21 | 26% | – | – | – | – | 94% | inactive | –
COc1cc(C)c(/C=C/C(C)=C/C=C/C(C)=C/C(=O)O)c(C)c1C [ACITRETIN] | 1% | – | – | – | 63% | 85% | inactive | –
CC(C)(C)OC(=O)/C=C/c1cn(C(=O)/C=C/c2ccc3c(c2)OCO3)c2ccccc12 | – | 82.5 µM | – | – | – | 95% | 13% | –
CC(C)(C)OC(=O)/C=C1/c2ccccc2-c2c(NC(=O)/C=C/c3ccc4c(c3)OCO4)cccc21 | 43% | – | – | – | – | 49% | inactive | 6%

Second part, led by results:

inhibition (Glycine max [1]) | IC50 [4] | inhibition (Glycine max [6]) | inhibition (Glycine max [7]) | SMILES | inhibition in vivo at 10 µmol/kg (Rattus norvegicus) | inhibition [2] | Activity [3] | Activity [5]
10% | – | – | – | COc1cc(NC(=O)c2cn(C(=O)CCC(=O)O)c3ccccc23)cc(OC)c1OC | – | 34% | 12.5% | –
69% | – | – | – | COc1ccc(NC(=O)c2cn(C(=O)/C=C/c3cc(OC)c(OC)cc3OC)c3ccccc23)c(OC)c1 | – | 42% | 5% | –
– | 35 µM | – | – | COc1ccc(NC(=O)c2cn(C(=O)/C=C/C(=O)O)c3ccccc23)c(OC)c1 | 46% | 77% | 10% | –
85% | – | 0% | 85% | COc1cc(OC)c(OC)cc1/C=C/C(=O)n1cc(/C=C/C(=O)OC(C)(C)C)c2ccccc21 | – | 80% | 8.3% | –
– | 100 µM | – | – | COc1ccc(NC(=O)c2cn(C(=O)/C=C/C(=O)OC(C)(C)C)c3ccccc23)c(OC)c1 | 58.6% | 68% | 5% | –
42% | – | – | – | COc1cc(NC(=O)c2cn(C(=O)/C=C\C(=O)O)c3ccccc23)cc(OC)c1OC | – | 8% | 2% | –
– | 52.4 µM | – | – | O=C(O)/C=C/C(=O)n1cc(C(=O)Nc2ccccc2)c2ccccc21 | – | 85% | 1% | –
57% | – | – | – | COc1cc(NC(=O)c2cn(C(=O)/C=C/C(=O)O)c3ccccc23)cc(OC)c1OC | – | 64% | 26% | –
